Data reported in ChEMBL document CHEMBL1275252, “First survey of metallo-beta-lactamases in clinical isolates of Pseudomonas aeruginosa in a German university hospital” (2010).
Converted amounts (≈) assume the structure as drawn.

Experiments:
Assay type in all cases: functional
Pseudomonas aeruginosa [1] = assay: Antimicrobial activity against Pseudomonas aeruginosa isolate PA469 expressing VIM-2 beta-lactamase
Pseudomonas aeruginosa [2] = assay: Antimicrobial activity against metallo-beta-lactamase-negative Pseudomonas aeruginosa isolate PA479
Pseudomonas aeruginosa [3] = assay: Antimicrobial activity against Pseudomonas aeruginosa isolate PA481 expressing VIM-2 beta-lactamase
Pseudomonas aeruginosa [4] = assay: Antimicrobial activity against Pseudomonas aeruginosa isolate PA475 expressing VIM-2 beta-lactamase
Pseudomonas aeruginosa [5] = assay: Antimicrobial activity against metallo-beta-lactamase-negative Pseudomonas aeruginosa isolate PA483
Pseudomonas aeruginosa [6] = assay: Antimicrobial activity against Pseudomonas aeruginosa isolate PA477 expressing VIM-2 beta-lactamase
Pseudomonas aeruginosa [7] = assay: Antimicrobial activity against Pseudomonas aeruginosa isolate PA510 expressing VIM-2 beta-lactamase
Pseudomonas aeruginosa [8] = assay: Antimicrobial activity against Pseudomonas aeruginosa isolate PA462 expressing VIM-2 beta-lactamase
Pseudomonas aeruginosa [9] = assay: Antimicrobial activity against Pseudomonas aeruginosa isolate PA465 expressing VIM-2 beta-lactamase
Pseudomonas aeruginosa [10] = assay: Antimicrobial activity against Pseudomonas aeruginosa isolate PA500 expressing VIM-1 beta-lactamase
Pseudomonas aeruginosa [11] = assay: Antimicrobial activity against Pseudomonas aeruginosa isolate PA399 expressing VIM-2 beta-lactamase
Pseudomonas aeruginosa [12] = assay: Antimicrobial activity against metallo-beta-lactamase-negative Pseudomonas aeruginosa isolate PA509
Pseudomonas aeruginosa [13] = assay: Antimicrobial activity against metallo-beta-lactamase-negative Pseudomonas aeruginosa isolate PA459
Outline: (§1)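 MBL-negative clinical P. aeruginosa isolates with reduced imipenem susceptibility, collected at the study hospital, some from cystic fibrosis patients. Species identity was confirmed by automated Gram-negative identification card. MIC was read in μg/ml.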

Pseudomonas aeruginosa [14] = assay: Antimicrobial activity against metallo-beta-lactamase-negative Pseudomonas aeruginosa isolate PA494
Pseudomonas aeruginosa [15] = assay: Antimicrobial activity against metallo-beta-lactamase-negative Pseudomonas aeruginosa isolate PA460
Pseudomonas aeruginosa [16] = assay: Antimicrobial activity against metallo-beta-lactamase-negative Pseudomonas aeruginosa isolate PA507; outline: as §1

Row | SMILES | MIC (Pseudomonas aeruginosa [1]) [µg/mL] | MIC (Pseudomonas aeruginosa [2]) [µg/mL] | MIC (Pseudomonas aeruginosa [3]) [µg/mL] | MIC (Pseudomonas aeruginosa [4]) [µg/mL] | MIC (Pseudomonas aeruginosa [5]) [µg/mL] | MIC (Pseudomonas aeruginosa [6]) [µg/mL] | MIC (Pseudomonas aeruginosa [7]) [µg/mL] | MIC (Pseudomonas aeruginosa [8]) [µg/mL] | MIC (Pseudomonas aeruginosa [9]) [µg/mL] | MIC (Pseudomonas aeruginosa [10]) [µg/mL] | MIC (Pseudomonas aeruginosa [11]) [µg/mL] | MIC (Pseudomonas aeruginosa [12]) [µg/mL] | MIC (Pseudomonas aeruginosa [13]) [µg/mL] | MIC (Pseudomonas aeruginosa [14]) [µg/mL] | MIC (Pseudomonas aeruginosa [15]) [µg/mL] | MIC (Pseudomonas aeruginosa [16]) [µg/mL]
1 | CO/N=C(\C(=O)N[C@@H]1C(=O)N2C(C(=O)[O-])=C(C[N+]3(C)CCCC3)CS[C@H]12)c1csc(N)n1 [CEFEPIME] | ≥ 64 | ≥ 64 | ≥ 64 | ≥ 64 | 32 (≈ 66.6 µM) | ≥ 64 | ≥ 64 | ≥ 64 | ≥ 64 | ≥ 64 | ≥ 64 | 16 (≈ 33.3 µM) | 8 (≈ 16.6 µM) | 8 (≈ 16.6 µM) |  | 
2 | NC[C@H]1O[C@H](O[C@H]2[C@H](O)[C@@H](O[C@H]3O[C@H](CO)[C@@H](O)[C@H](N)[C@H]3O)[C@H](N)C[C@@H]2N)[C@H](N)C[C@@H]1O [TOBRAMYCIN] | ≥ 16 | ≥ 16 | ≥ 16 | ≥ 16 | 1 (≈ 2.14 µM) | ≥ 16 | ≥ 16 | ≥ 16 | ≤ 1 | 8 (≈ 17.1 µM) | ≥ 16 | ≥ 16 | 1 (≈ 2.14 µM) | 1 (≈ 2.14 µM) | ≥ 16 | 1 (≈ 2.14 µM)
